The source made the active and inactive calls. The calls are words filed in the database; no cut-off is given here. A value given as a limit tells only on which side of the number the result lay.

The target in series [1] is Cytochrome P450 2D6 (Homo sapiens, UniProt P10635). As to the kind of experiment: Inhibition of CYP2D6 at 10 uM. In kind it is ADME. The gist of the method:
(§1)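 Tested against a panel of cytochrome P450 enzymes at a maximum concentration of 10 µM.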

Series [2] addresses Cytochrome P450 3A4 (Homo sapiens, UniProt P08684). As to the kind of experiment: Inhibition of CYP3A4 at 10 uM. It is filed as ADME. An outline of the steps:
as §1

Series [3] is described as follows: Cmax in Sprague-Dawley rat at 3 mg/kg, po by LC/MS analysis. It is filed as ADME, organism-based. Details: dose 3 mg/kg, route oral. The settings on record: in vivo. The gist of the method: (§2)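 Male Sprague-Dawley rats dosed orally at 3 mg/kg as a suspension and intravenously at 1 mg/kg as a bolus. Plasma levels quantified by LC/MS. Oral AUC and Cmax dose-normalized to 1 mg/kg. Means ± SD of three individual experiments.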

The species named for series [4] is Rattus norvegicus. As to the kind of experiment: Selectivity for rat cathepsin S glycine 137 mutant over rat cathepsin L. The gist of the method: (§3)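 Recombinant rat cathepsins in a fluorescence assay with MCA substrates: Z-Leu-Leu-Arg-MCA for cathepsin S (137Gly form), Z-Phe-Arg-MCA for K and L, and Z-Arg-Arg-MCA for B. IC50 values were taken as means ± SD of three experiments, and selectivity was compared from the IC50 values against the S enzyme and each other cathepsin.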

The nature of series [5]: Volume of distribution in Sprague-Dawley rat at 1 mg/kg, iv and 3 mg/kg, po by LC/MS analysis. It is filed as ADME, organism-based. The note with it: in vivo. The gist of the method:
as §2

Series [6] in a line: Inhibition of rat cathepsin S cysteine 137 mutant by fluorescence assay. An outline of the steps:
(§4)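 Recombinant rat cathepsins K, L, S (137Gly and 137Cys forms) and mouse cathepsin S in a fluorescence assay. Substrates: Z-Phe-Arg-MCA for K and L, Z-Leu-Leu-Arg-MCA for S. IC50 reported as means ± SD of three experiments.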

For series [7], the species on record is Homo sapiens. Briefly: Selectivity for human recombinant cathepsin S over human cathepsin X.
The target of series [8] is T1, Procathepsin L (Rattus norvegicus, UniProt P07154).
T1 sequence (P07154 whole entry): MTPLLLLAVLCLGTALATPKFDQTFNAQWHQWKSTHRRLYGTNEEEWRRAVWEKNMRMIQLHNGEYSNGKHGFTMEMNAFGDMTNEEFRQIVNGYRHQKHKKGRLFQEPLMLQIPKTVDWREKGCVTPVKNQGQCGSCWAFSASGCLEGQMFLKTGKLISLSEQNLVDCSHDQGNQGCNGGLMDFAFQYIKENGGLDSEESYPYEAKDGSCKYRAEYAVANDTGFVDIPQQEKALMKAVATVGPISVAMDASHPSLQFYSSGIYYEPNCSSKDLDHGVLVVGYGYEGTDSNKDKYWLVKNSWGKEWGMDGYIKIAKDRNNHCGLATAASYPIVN
Briefly: Inhibition of rat cathepsin L by fluorescence assay. The gist of the method: as §4

Series [9] is described as follows: Genotoxicity in liver S9 fraction by Ames test. It is filed as toxicity, subcellular. An outline of the steps: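 Standard Ames test run with liver S9 enzyme.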
The species entered for series [10] is Homo sapiens. As to the kind of experiment: Selectivity for human recombinant cathepsin S over human cathepsin H.
Series [11] is filed under the species Rattus norvegicus. Briefly: Reversal of neuropathic mechanical hyperalgesia in Wistar rat sciatic nerve ligation model with cathepsin S cysteine 137 mutation. In kind it is functional, organism-based.
Series [12] concerns the target Cytochrome P450 2C19 (Homo sapiens, UniProt P33261). As to the kind of experiment: Inhibition of CYP2C19 at 10 uM. In kind it is ADME. The gist of the method:
as §1

Series [13] concerns the target Procathepsin L (Homo sapiens, UniProt P07711). Briefly: Inhibition of human recombinant cathepsin L by fluorescence assay. The gist of the method:
(§5)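 Recombinant human enzymes in a fluorescence assay; substrate Z-Phe-Arg-MCA for cathepsins K and L, Z-Leu-Leu-Arg-MCA for cathepsin S. Means of two experiments, each run in duplicate; individual points within a 2-fold range of each other.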

Series [14] deals with T2, Cathepsin K (Homo sapiens, UniProt P43235).
T2 sequence (P43235 whole entry): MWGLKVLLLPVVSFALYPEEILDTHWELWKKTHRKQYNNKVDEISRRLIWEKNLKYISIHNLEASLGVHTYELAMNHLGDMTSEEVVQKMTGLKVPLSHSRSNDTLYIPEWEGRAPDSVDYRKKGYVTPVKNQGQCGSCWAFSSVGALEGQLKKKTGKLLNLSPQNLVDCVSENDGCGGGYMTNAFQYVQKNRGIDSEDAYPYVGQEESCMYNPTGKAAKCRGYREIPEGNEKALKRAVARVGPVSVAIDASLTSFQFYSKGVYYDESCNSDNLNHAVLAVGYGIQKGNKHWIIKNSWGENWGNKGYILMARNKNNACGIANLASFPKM
Briefly: Inhibition of human recombinant cathepsin K by fluorescence assay. An outline of the steps: as §5

Series [15] concerns the target Cathepsin S (Mus musculus) (UniProt O70370). Briefly: Inhibition of cathepsin S-mediated proteolytic cleavage of MHC2 associated invariant chain in mouse splenocytes assessed as induction of accumulation of lip10. It is filed as cell-based.
The nature of series [16]: Bioavailability in Sprague-Dawley rat at 1 mg/kg, iv and 3 mg/kg, po by LC/MS analysis. The note with it: in vivo. In kind it is ADME, organism-based. An outline of the steps: as §2
Series [17] deals with T3, Cathepsin K (Rattus norvegicus, UniProt O35186).
T3 sequence (O35186 whole entry): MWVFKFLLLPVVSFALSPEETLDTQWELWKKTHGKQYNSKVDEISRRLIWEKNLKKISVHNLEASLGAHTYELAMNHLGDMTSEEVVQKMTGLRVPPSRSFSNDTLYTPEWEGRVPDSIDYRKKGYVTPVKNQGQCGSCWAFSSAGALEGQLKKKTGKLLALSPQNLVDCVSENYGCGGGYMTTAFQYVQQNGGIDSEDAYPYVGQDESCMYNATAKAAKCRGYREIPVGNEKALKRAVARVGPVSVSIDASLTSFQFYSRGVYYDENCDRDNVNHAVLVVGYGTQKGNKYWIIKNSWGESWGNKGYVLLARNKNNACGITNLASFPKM
Briefly: Inhibition of rat cathepsin K by fluorescence assay. The gist of the method: as §4

The target in series [18] is Cathepsin S (Homo sapiens, UniProt P25774). Briefly: Inhibition of human recombinant cathepsin S by fluorescence assay. An outline of the steps:
as §5

Series [19] addresses Cathepsin S (Mus musculus) (UniProt O70370). Briefly: Inhibition of cathepsin S-mediated proteolytic cleavage of MHC2 associated invariant chain in mouse splenocytes assessed as induction of accumulation of lip10 at 1 µM.
For series [20], the species on record is Rattus norvegicus. Briefly: Selectivity for rat cathepsin S glycine 137 mutant over rat cathepsin K. The gist of the method: as §3
The nature of series [21]: Plasma clearance in Sprague-Dawley rat at 1 mg/kg, iv and 3 mg/kg, po by LC/MS analysis. In kind it is ADME, organism-based. An outline of the steps: as §2

Cathepsin S, sequence (P25774 whole entry): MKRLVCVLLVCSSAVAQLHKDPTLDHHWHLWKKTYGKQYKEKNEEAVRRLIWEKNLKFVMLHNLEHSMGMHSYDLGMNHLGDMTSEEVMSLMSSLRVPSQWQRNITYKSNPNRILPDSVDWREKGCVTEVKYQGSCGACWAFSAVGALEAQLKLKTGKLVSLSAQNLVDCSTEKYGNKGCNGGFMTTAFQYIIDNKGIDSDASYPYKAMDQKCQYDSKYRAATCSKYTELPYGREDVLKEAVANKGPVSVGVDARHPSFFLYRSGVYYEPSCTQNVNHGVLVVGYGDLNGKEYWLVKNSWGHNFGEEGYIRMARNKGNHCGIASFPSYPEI
Cytochrome P450 2D6, sequence (P10635 whole entry): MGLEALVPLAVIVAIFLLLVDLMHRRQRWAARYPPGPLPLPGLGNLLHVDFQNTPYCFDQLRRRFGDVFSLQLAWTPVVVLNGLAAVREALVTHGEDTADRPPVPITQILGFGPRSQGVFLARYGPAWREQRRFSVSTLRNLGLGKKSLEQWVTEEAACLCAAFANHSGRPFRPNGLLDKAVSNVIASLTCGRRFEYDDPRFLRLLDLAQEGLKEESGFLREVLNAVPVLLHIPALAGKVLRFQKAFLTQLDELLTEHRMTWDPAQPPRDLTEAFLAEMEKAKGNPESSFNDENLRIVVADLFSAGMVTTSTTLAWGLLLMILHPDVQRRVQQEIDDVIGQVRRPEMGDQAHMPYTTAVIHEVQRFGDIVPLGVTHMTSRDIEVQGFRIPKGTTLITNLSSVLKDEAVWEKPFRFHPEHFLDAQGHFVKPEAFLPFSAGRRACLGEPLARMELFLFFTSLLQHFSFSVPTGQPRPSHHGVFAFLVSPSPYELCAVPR
Procathepsin L (Homo sapiens, UniProt P07711), sequence (P07711 whole entry): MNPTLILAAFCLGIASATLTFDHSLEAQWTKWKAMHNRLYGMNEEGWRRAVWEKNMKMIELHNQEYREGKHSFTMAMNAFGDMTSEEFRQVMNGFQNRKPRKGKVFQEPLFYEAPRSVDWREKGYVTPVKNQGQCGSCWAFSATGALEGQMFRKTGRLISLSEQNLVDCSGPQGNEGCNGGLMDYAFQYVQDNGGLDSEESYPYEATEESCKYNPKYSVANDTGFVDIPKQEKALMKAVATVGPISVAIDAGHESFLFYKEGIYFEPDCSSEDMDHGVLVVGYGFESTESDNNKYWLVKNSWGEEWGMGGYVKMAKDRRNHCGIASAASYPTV
Cytochrome P450 3A4, sequence (P08684 whole entry): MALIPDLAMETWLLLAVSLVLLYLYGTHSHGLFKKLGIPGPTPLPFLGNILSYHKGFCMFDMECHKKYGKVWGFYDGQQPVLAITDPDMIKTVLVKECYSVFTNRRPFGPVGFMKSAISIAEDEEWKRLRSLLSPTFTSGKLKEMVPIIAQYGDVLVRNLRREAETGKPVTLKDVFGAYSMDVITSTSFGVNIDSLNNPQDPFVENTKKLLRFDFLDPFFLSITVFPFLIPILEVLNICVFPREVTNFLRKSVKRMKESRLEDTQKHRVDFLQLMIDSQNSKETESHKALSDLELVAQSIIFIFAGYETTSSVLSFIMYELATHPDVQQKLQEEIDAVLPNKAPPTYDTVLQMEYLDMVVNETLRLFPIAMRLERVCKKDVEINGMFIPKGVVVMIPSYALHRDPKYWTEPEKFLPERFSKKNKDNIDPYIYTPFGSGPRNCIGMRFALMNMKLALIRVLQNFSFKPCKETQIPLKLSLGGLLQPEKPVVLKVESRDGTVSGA
Cytochrome P450 2C19, sequence (P33261 whole entry): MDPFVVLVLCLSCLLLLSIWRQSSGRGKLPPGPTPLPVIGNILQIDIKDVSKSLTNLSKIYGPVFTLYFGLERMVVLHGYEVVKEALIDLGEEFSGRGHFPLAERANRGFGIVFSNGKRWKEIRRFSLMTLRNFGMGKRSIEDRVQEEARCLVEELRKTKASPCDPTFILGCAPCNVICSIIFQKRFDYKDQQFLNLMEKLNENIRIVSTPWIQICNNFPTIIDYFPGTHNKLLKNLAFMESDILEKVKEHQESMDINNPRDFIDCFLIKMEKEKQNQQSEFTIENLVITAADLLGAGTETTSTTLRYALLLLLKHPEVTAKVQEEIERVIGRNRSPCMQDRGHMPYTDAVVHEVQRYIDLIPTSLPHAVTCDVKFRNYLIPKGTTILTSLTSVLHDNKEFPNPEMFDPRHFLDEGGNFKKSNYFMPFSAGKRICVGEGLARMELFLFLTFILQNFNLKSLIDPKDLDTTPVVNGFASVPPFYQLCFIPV

`CC(=O)N1CCN(c2ccc(OCc3cc4cnc(C#N)nc4n3CCC3CCC(F)(F)CC3)cc2)CC1`: the Activity entry was “Not Active” in [1]; “Not Active” in series [2]; above 100 in [4]; above 100 in series [7]; “Non-toxic” in series [9]; above 100 in [10]. Further, the Activity entry in series [12] was “Not Active”; in [15], “Dose-dependent effect”; in series [20] it was above 100. Also, the concentration in [3] peaked (Cmax) at 37 nM. In series [5], the Vd amounted to 3.7 L/kg. Further, the 50% inhibitory concentration (IC50) in series [6] is above 10 µM; in series [8] it was above 10 µM; in series [13], 6.2 µM; in series [14], 5.4 µM; in series [17], above 10 µM; in series [18], 0.01 µM. In series [11], the result was inactive. The compound also returned a bioavailability in series [16] of 21%. Moreover, the inhibitory constant (Ki) in series [18] stood at 0.004 µM. In addition, the outcome in [19] was Active. The clearance in [21] was 51.7 mL/min/kg.

For orientation: Cmax means the maximum level reached in the sampled fluid or tissue. In general, IC50 refers to the concentration that gives 50% inhibition. What is called bioavailability is the share of a dose that reaches the circulation, judged against a reference dose that is usually intravenous. Usually Ki stands for a measure of affinity in units of concentration, obtained from inhibition or displacement.
